Data reported in publication PMC8851455 (ACS Omega, 2022).

Experiments:
MCF-7 cells = assay: MCF-7 cell proliferation assay; assay type: cell-based, human
Outline: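 MCF-7 cells exposed to test compound or E2 at six concentrations from 10–12 to 10–7 M in EA-free medium. Proliferation read as MTT product absorbance at 570 nm. Three independent trials, each in triplicate. % RME2 = 100 × (OD test − OD VC)/(max OD E2 − OD VC). EC50 from curve fitting. EEF = EC50 of E2/EC50 of sample. One-way ANOVA with Dunnett's test versus E2 at each concentration.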

chicken embryo = assay: Chicken embryonic assay; assay type: in vivo; details: for malformation rate / mortality rate / number of dead chicken embryo / number of malformation chicken embryo / weights: embryo / weights: heart / weights: liver: egg injection, day 18
chicken fetal liver = assay: TBARs level; assay type: in vivo
S. typhimurium TA98 = assay: Ames test, strain TA98; assay type: cell-based, Salmonella typhimurium
S. typhimurium TA100 = assay: Ames test, strain TA100; assay type: cell-based, Salmonella typhimurium
[1] = tested on: S. typhimurium tester strains (TA98, TA100, and TA102); assay: Ames test, overall over three strains; assay type: cell-based, Salmonella typhimurium; details: 5 × 10^–5 to 50 pmol/plate, with or without S9
ERβ = details: cited from earlier work
Swiss mice = details: 100 and 200 mg/kg; cited from earlier work
zebrafish embryos = details: at 1–50 μM; cited from earlier work
[2] = higher dose (0.5 mM: 450–500 μg/kg; E2 0.1 mM: 91 μg/kg)
[3] = lower dose (0.05 mM: 45–50 μg/kg; E2 0.01 mM: 9.1 μg/kg)
[4] = TA100 +S9, 5 × 10^–2 pmol/plate
[5] = TA100 +S9, 5 × 10^–3 pmol/plate
[6] = TA100 +S9, 5 × 10^–4 pmol/plate
[7] = TA100 +S9, 5 × 10^–5 pmol/plate
[8] = TA100 -S9, 5 × 10^–2 pmol/plate
[9] = TA100 -S9, 5 × 10^–3 pmol/plate
[10] = TA100 -S9, 5 × 10^–4 pmol/plate
[11] = TA100 -S9, 5 × 10^–5 pmol/plate

O=c1cc(-c2ccc(O)cc2)oc2cc(O)cc(O)c12 [apigenin]
EEF (estradiol equivalent factor) (MCF-7 cells; EC50 of E2 divided by that of the test compound): 0.16
EC50 (MCF-7 cells; Homo sapiens, MCF7): 62 pM
max % RME2 (MCF-7 cells; highest % RME2 (relative maximum % E2) in test range 10^–12–10^–7 M): 27%
malformation rate (chicken embryo; [2]): 0.0%
mortality rate (chicken embryo; [2]): 10.0%
number of dead chicken embryo (chicken embryo; [2]): 1
number of malformation chicken embryo (chicken embryo; [2]): 0
weights: embryo (chicken embryo; [2]): 21.49 ± 1.44 g
weights: heart (chicken embryo; [2]): 0.17 ± 0.02 g
weights: liver (chicken embryo; [2]): 0.41 ± 0.02 g
fetal liver weight, lower compared with the VC (chicken embryo; higher-dose treatment): ~20%
malformation rate (chicken embryo; [3]): 11.11%
mortality rate (chicken embryo; [3]): 10.0%
number of dead chicken embryo (chicken embryo; [3]): 1
number of malformation chicken embryo (chicken embryo; [3]): 1
weights: embryo (chicken embryo; [3]): 24.29 ± 0.03 g
weights: heart (chicken embryo; [3]): 0.18 ± 0.02 g
weights: liver (chicken embryo; [3]): 0.44 ± 0.02 g
TBARs value (chicken fetal liver; higher dose (0.5 mM: 450–500 μg/kg)): 112.31 nmol/g
TBARs value (chicken fetal liver; lower dose (0.05 mM: 45–50 μg/kg)): 103.73 nmol/g
MI (S. typhimurium TA98; TA98 +S9, 0.5 pmol/plate): 1.1
number of revertants/plate (M ± SD) (S. typhimurium TA98; TA98 +S9, 0.5 pmol/plate): 85 ± 6 revertants/plate
MI (S. typhimurium TA98; TA98 +S9, 5 pmol/plate): 1.1
number of revertants/plate (M ± SD) (S. typhimurium TA98; TA98 +S9, 5 pmol/plate): 80 ± 10 revertants/plate
MI (S. typhimurium TA98; TA98 +S9, 50 pmol/plate): 1.0
number of revertants/plate (M ± SD) (S. typhimurium TA98; TA98 +S9, 50 pmol/plate): 75 ± 20 revertants/plate
MI (S. typhimurium TA98; TA98 +S9, 5 × 10^–2 pmol/plate): 1.2
number of revertants/plate (M ± SD) (S. typhimurium TA98; TA98 +S9, 5 × 10^–2 pmol/plate): 87 ± 6 revertants/plate
MI (S. typhimurium TA98; TA98 +S9, 5 × 10^–3 pmol/plate): 1.1
number of revertants/plate (M ± SD) (S. typhimurium TA98; TA98 +S9, 5 × 10^–3 pmol/plate): 80 ± 18 revertants/plate
MI (S. typhimurium TA98; TA98 +S9, 5 × 10^–4 pmol/plate): 1.1
number of revertants/plate (M ± SD) (S. typhimurium TA98; TA98 +S9, 5 × 10^–4 pmol/plate): 83 ± 9 revertants/plate
MI (S. typhimurium TA98; TA98 +S9, 5 × 10^–5 pmol/plate): 0.9
number of revertants/plate (M ± SD) (S. typhimurium TA98; TA98 +S9, 5 × 10^–5 pmol/plate): 68 ± 2 revertants/plate
MI (S. typhimurium TA98; TA98 -S9, 0.5 pmol/plate): 0.9
number of revertants/plate (M ± SD) (S. typhimurium TA98; TA98 -S9, 0.5 pmol/plate): 9 ± 1 revertants/plate
MI (S. typhimurium TA98; TA98 -S9, 5 pmol/plate): 1.3
number of revertants/plate (M ± SD) (S. typhimurium TA98; TA98 -S9, 5 pmol/plate): 13 ± 1 revertants/plate
MI (S. typhimurium TA98; TA98 -S9, 50 pmol/plate): 1.1
number of revertants/plate (M ± SD) (S. typhimurium TA98; TA98 -S9, 50 pmol/plate): 11 ± 4 revertants/plate
MI (S. typhimurium TA98; TA98 -S9, 5 × 10^–2 pmol/plate): 1.0
number of revertants/plate (M ± SD) (S. typhimurium TA98; TA98 -S9, 5 × 10^–2 pmol/plate): 10 ± 4 revertants/plate
MI (S. typhimurium TA98; TA98 -S9, 5 × 10^–3 pmol/plate): 1.0
number of revertants/plate (M ± SD) (S. typhimurium TA98; TA98 -S9, 5 × 10^–3 pmol/plate): 10 ± 3 revertants/plate
MI (S. typhimurium TA98; TA98 -S9, 5 × 10^–4 pmol/plate): 0.7
number of revertants/plate (M ± SD) (S. typhimurium TA98; TA98 -S9, 5 × 10^–4 pmol/plate): 7 ± 3 revertants/plate
MI (S. typhimurium TA98; TA98 -S9, 5 × 10^–5 pmol/plate): 1.0
number of revertants/plate (M ± SD) (S. typhimurium TA98; TA98 -S9, 5 × 10^–5 pmol/plate): 10 ± 3 revertants/plate
MI (S. typhimurium TA100; TA100 +S9, 0.5 pmol/plate): 1.4
number of revertants/plate (M ± SD) (S. typhimurium TA100; TA100 +S9, 0.5 pmol/plate): 415 ± 4 revertants/plate
MI (S. typhimurium TA100; TA100 +S9, 5 pmol/plate): 1.3
number of revertants/plate (M ± SD) (S. typhimurium TA100; TA100 +S9, 5 pmol/plate): 390 ± 4 revertants/plate
MI (S. typhimurium TA100; TA100 +S9, 50 pmol/plate): 1.3
number of revertants/plate (M ± SD) (S. typhimurium TA100; TA100 +S9, 50 pmol/plate): 400 ± 2 revertants/plate
MI (S. typhimurium TA100; [4]): 1.2
number of revertants/plate (M ± SD) (S. typhimurium TA100; [4]): 377 ± 15 revertants/plate
MI (S. typhimurium TA100; [5]): 1.1
number of revertants/plate (M ± SD) (S. typhimurium TA100; [5]): 349 ± 10 revertants/plate
MI (S. typhimurium TA100; [6]): 1.1
number of revertants/plate (M ± SD) (S. typhimurium TA100; [6]): 342 ± 14 revertants/plate
MI (S. typhimurium TA100; [7]): 1.2
number of revertants/plate (M ± SD) (S. typhimurium TA100; [7]): 358 ± 6 revertants/plate
MI (S. typhimurium TA100; TA100 -S9, 0.5 pmol/plate): 1.0
number of revertants/plate (M ± SD) (S. typhimurium TA100; TA100 -S9, 0.5 pmol/plate): 94 ± 4 revertants/plate
MI (S. typhimurium TA100; TA100 -S9, 5 pmol/plate): 1.0
number of revertants/plate (M ± SD) (S. typhimurium TA100; TA100 -S9, 5 pmol/plate): 96 ± 4 revertants/plate
MI (S. typhimurium TA100; TA100 -S9, 50 pmol/plate): 1.0
number of revertants/plate (M ± SD) (S. typhimurium TA100; TA100 -S9, 50 pmol/plate): 96 ± 8 revertants/plate
MI (S. typhimurium TA100; [8]): 0.9
number of revertants/plate (M ± SD) (S. typhimurium TA100; [8]): 85 ± 6 revertants/plate
MI (S. typhimurium TA100; [9]): 0.8
number of revertants/plate (M ± SD) (S. typhimurium TA100; [9]): 75 ± 13 revertants/plate
MI (S. typhimurium TA100; [10]): 0.9
number of revertants/plate (M ± SD) (S. typhimurium TA100; [10]): 83 ± 6 revertants/plate
MI (S. typhimurium TA100; [11]): 0.9
number of revertants/plate (M ± SD) (S. typhimurium TA100; [11]): 87 ± 6 revertants/plate
Ames test outcome (signs of mutagenicity) [1]: signs of mutagenicity
binding affinity for ERβ (ERβ): 6%
hepatotoxicity (Swiss mice): led to hepatotoxicity
developmental toxicity in zebrafish model (zebrafish embryos): showing developmental toxicity
